This passage reports inhibition results from PubChem BioAssay AID2152 (The Scripps Research Institute Molecular Screening Center, 2009).

SMILES strings stand for the structures. The campaign covered roughly 2,300 compounds. About 25 (1%) were called active.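 The calls were made as follows: active = mean inhibition over three replicate wells above the hit threshold derived in the earlier primary screen (cut at about 45% in these data); inactive = the rest.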 The list comes from a sample in which actives are over-represented; it also holds similar structures and randomly drawn compounds.

In this assay the test system is Hepatitis C virus core protein (core106 dimerization). In words: inhibitors of HCV core protein dimerization, confirmation, biochemical, TR-FRET, triplicate (AID 2152).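 Also: 0% = DMSO wells and 100% = unlabelled core106 competitor control.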 As to conditions: TR-FRET GST-/Flag-core106 dimerization, HTRF; at 5 µM; active compounds read high. The method, boiled down:
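Test system – GST- and Flag-tagged HCV core106 peptides, dimerization via antibody TR-FRET · Amount – 17 nM Flag- plus 13.5 nM GST-core106 · Schedule – 4 h incubation, 22.5 °C · Compound dosing – one 5 µM dose, 0.5% DMSO · Detection – TR-FRET, 340 nm excitation, 671/617 nm emission · Reagent – Eu(K)-anti-GST plus XL665-anti-FLAG antibodies · Read-out basis – percent inhibition from emission ratio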
In general terms: TR-FRET usually uses a lanthanide donor and a delayed reading to cut background.
For orientation: inhibition means the drop in the measured response relative to a control, in per cent. On to `CC(=O)c1ccc(NC(=O)/C(=C\c2ccccc2)NC(=O)/C=C/c2ccccc2)cc1`, for which the inhibition is -3.84% (inactive).
Regarding `O=C(NCc1cccnc1)c1ccc(COc2cccc3ccccc23)o1`, the inhibition is 4.61% (inactive).
As to `Cc1cc(Cl)ccc1OC(C)C(=O)Nc1ccc(S(=O)(=O)Nc2cnc3ccccc3n2)cc1` (stereo not drawn), the inhibition is -3.49% (inactive).
In the case of `O=C(CN1CCN(c2ccc(F)cc2)CC1)NC(=O)NCc1ccco1`, the inhibition is -6.85% (inactive).
Regarding `CCOC(=O)c1nn(-c2ccccc2C)c2nc(-c3ccc(Cl)cc3)c(C#N)c(=O)n12`, the inhibition was 3.54% (inactive).
Under `Cn1c(SCC(=O)Nc2sccc2C#N)nnc1-c1ccccc1` stands -0.16% (inactive); under `O=C(Nc1ccc(N2CCCC2)c(Cl)c1)c1ccc2c(c1)OCCO2`, -0.93% (inactive); under `COc1cccc2cc(/C(C)=N/Nc3nc(-c4cc(C)ccc4C)cs3)c(=O)oc12`, 16.7% (inactive).
As to `O=Cc1cn(-c2ccccc2)nc1-c1cc2c(ccc3ccccc32)oc1=O`, the inhibition was -0.21% (inactive).
Consider `N#Cc1ccsc1NC(=O)COc1ccc(-c2nnco2)cc1`, for which the inhibition was 3.2% (inactive).
As for `O=C(NC(=S)Nc1ccc(-c2ccc(CO)o2)cc1)c1cccs1`, the inhibition is -8.29% (inactive).
Under `O=C(/C=C/c1ccc(Br)o1)OCc1nc2ccsc2c(=O)[nH]1` stands 46% (active); under `Cc1cc(C#N)c(C)n1-c1cc(S(=O)(=O)N2CCOCC2)ccc1N1CCCC1`, 2.12% (inactive); under `Cc1ccc2[nH]c(=O)c(CN(Cc3ccc4c(c3)OCO4)Cc3nnnn3Cc3ccco3)cc2c1`, -2.73% (inactive).
On to `CC1(O)C(=O)C=C2C=C(c3ccc(C#N)cc3)OC=C2C1=O` (stereo not drawn), for which the inhibition was 55% (active).
Take `O=C(Nc1ccc(NC(=S)NC(=O)C(c2ccccc2)c2ccccc2)cc1)c1ccccc1`: the inhibition was 5.69% (inactive).
Under `CNC(=O)COC(=O)c1cc(-c2ccco2)nc2ccccc12` stands 12.2% (inactive); under `Cc1ccc(C2C(C#N)=C(N)Oc3c2sc2ccccc32)o1` (stereo not drawn), 14% (inactive).
Then `CN(CC(=O)Nc1ccc(F)cc1)C(=O)c1cc(-c2ccco2)nc2ccccc12`, with 13.3% (inactive).
Under `Cc1cc(C)c2nc(-c3ccccn3)cc(C(=O)Nc3ccc(S(=O)(=O)Nc4cc(C)on4)cc3)c2c1` stands 14.4% (inactive); under `O=C1COc2ccc(C(=O)COC(=O)/C=C/c3ccc(Br)o3)cc2N1`, 35.5% (inactive).
As for `Cc1cc(C(=O)OCC(=O)c2cccc([N+](=O)[O-])c2)c2cccc(C)c2n1`, the inhibition was 13.6% (inactive).
With `CCCN(CCC)C(=O)CC(c1ccc(F)cc1)c1ccco1` (stereo not drawn), the inhibition was -2.6% (inactive).
As for `CC1CCc2sc(C(=O)N/N=C/c3ccc([N+](=O)[O-])cc3)cc2C1` (stereo not drawn), the inhibition was -11.5% (inactive).
As for `CC(=O)Nc1ccc(NC(=O)c2ccc(COc3ccccc3)cc2)cc1`, the inhibition was -12.8% (inactive).
With `Cc1c(C(=O)Nc2ccc(Cl)cc2)c2ccccn2c1C(=O)c1ccc([N+](=O)[O-])cc1`, the inhibition was -5.31% (inactive).
As to `O=C(OCC(=O)c1ccc(Cl)s1)c1cnccn1`, the inhibition was 1.14% (inactive).
Under `CN(C(=O)COC(=O)c1cc(-c2ccco2)nc2ccccc12)C1CCS(=O)(=O)C1` (stereo not drawn) stands 49.6% (active); under `COC(=O)c1ccc(Nc2cc(C)nc(-c3ccccc3O)n2)cc1`, 6.69% (inactive); under `COc1ccccc1CCNC(=O)c1cc(-c2ccccn2)nc2ccc(Br)cc12`, -9.45% (inactive).
For `O=C(NCc1ccco1)C1Cc2ccccc2CN1S(=O)(=O)c1ccccc1F` (stereo not drawn), the inhibition was 18.4% (inactive).
Then `CCN(CC(=O)Nc1c(F)cccc1F)C(=O)/C=C/c1ccc2ccccc2n1`, with 62.5% (active); and `CCN(CC)c1cc2nc(C)n(Cc3ccccc3)c(=O)c2cc1NC(=O)C1CC1`, with 3.07% (inactive); and `COc1ccc(-n2nc3cc(C)c(NC(=S)NC(=O)c4ccccc4C)cc3n2)cc1`, with 14.3% (inactive).
Regarding `CCCCc1nc2sc3c(SCC(=O)NCc4ccco4)ncnc3c2c2c1CCC2`, the inhibition is 52.8% (active).
For `N#C/C(=N\Nc1ccc(S(=O)(=O)N2CCc3ccccc32)cc1)C(N)=S`, the inhibition was -0.77% (inactive).
Under `N#CC1=C(N)SC(N)=C(C#N)C1c1ccnc2ccccc12` stands 46.8% (active); under `CCCN(CCC)C(=O)c1cc(-c2ccc3c(c2)OCO3)nc2ccccc12`, -2.46% (inactive); under `O=c1c2c3nc4ccccc4nc3n(/N=C/c3ccco3)c2ncn1CCC1=CCCCC1`, 2.56% (inactive).
On to `Cc1ccc(C)c(NC(=O)CN(C)C(=O)c2cccc(-n3cccc3)c2)c1`, for which the inhibition was 4.94% (inactive).
Consider `COc1ccc(/C=N\NS(=O)(=O)c2ccc(Cl)cc2)cc1COc1ccccc1[N+](=O)[O-]`, for which the inhibition is -7.14% (inactive).
Turning to `O=C1C(Cc2ccccc2)S/C(=N/N=C/c2ccco2)N1c1ccccc1` (stereo not drawn), the inhibition is -8.03% (inactive).
Regarding `CC(C)(C)c1nnc2sc(SC/C(O)=C(\C#N)c3nc4ccccc4[nH]3)nn2c1=O`, the inhibition is 0.37% (inactive).
Regarding `COc1ccccc1C(CCN(Cc1cccs1)C(C)=O)c1ccco1` (stereo not drawn), the inhibition is -3.29% (inactive).
For `COc1ccc(N2CCN(C(=O)c3ccc4c(c3)NC(=O)C(CSCc3ccc(C)cc3)N4)CC2)cc1` (stereo not drawn), the inhibition was 27% (inactive).
Consider `CC1=C(C#N)C(=O)N(C2CCS(=O)(=O)C2)C(=O)/C1=C\c1ccco1` (stereo not drawn), for which the inhibition was 56.2% (active).
Regarding `COc1ccccc1N1CCN(C(=O)c2ccc3c(c2)NC(=O)C(CSCc2ccccc2C)N3)CC1` (stereo not drawn), the inhibition was 25.3% (inactive).
Under `N=c1c(C(=O)NCc2ccco2)cc2c(=O)n3ccccc3nc2n1Cc1ccc(Cl)cc1` stands 9.28% (inactive); under `COc1ccc(OC)c(-c2csc(NC(=O)CSc3ccc([N+](=O)[O-])cc3)n2)c1`, -0.57% (inactive); under `CC(C)C(C)(C#N)NC(=O)CSc1nc2scc(-c3ccco3)c2c(=O)n1-c1ccccc1` (stereo not drawn), -0.21% (inactive).
For `COc1ccc(C2=NN(C(=O)CSc3nc(=O)n4cccc(C)c4n3)C(c3ccc(C)cc3)C2)cc1` (stereo not drawn), the inhibition was 21.8% (inactive).
Consider `CCOc1ccccc1C1C(C#N)=C(N)SC(N)=C1C#N`, for which the inhibition is 1.92% (inactive).
Consider `COc1ccc(CC(=O)Nc2ccc(-c3nnc(-c4ccccc4)o3)cc2)cc1`, for which the inhibition is 11.4% (inactive).
